ChEMBL document CHEMBL1156261, “Evaluation of substituted N,N'-diarylsulfonamides as activators of the tumor cell specific M2 isoform of pyruvate kinase” (J Med Chem, 2010)
Values after ≈ are worked out from the molar mass of the structure shown. Active and inactive are the calls of the source.

Columns and labels:
Pyruvate kinase PKM [1] = molecular target: T1, Pyruvate kinase PKM (Homo sapiens, UniProt P14618); assay: Activation of PKM1 assessed as ATP product formation by luminescent pyruvate kinase-luciferase coupled assay
Procedure, shortened: (§1)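 Luciferase-coupled ATP production assay run as for PKM2: imidazole pH 7.2 buffer with KCl, MgCl2, Tween 20 and BSA, 0.1 mM ADP, 0.5 mM PEP, 1 h at r.t., Kinase-Glo luminescence. Enzyme final concentrations were PKM1 1 nM, PKL 0.1 nM, PKR 0.1 nM. % activation normalized to DMSO (neutral) and no-enzyme controls.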
Target sequence in this assay (P14618 2-531 limits assumed): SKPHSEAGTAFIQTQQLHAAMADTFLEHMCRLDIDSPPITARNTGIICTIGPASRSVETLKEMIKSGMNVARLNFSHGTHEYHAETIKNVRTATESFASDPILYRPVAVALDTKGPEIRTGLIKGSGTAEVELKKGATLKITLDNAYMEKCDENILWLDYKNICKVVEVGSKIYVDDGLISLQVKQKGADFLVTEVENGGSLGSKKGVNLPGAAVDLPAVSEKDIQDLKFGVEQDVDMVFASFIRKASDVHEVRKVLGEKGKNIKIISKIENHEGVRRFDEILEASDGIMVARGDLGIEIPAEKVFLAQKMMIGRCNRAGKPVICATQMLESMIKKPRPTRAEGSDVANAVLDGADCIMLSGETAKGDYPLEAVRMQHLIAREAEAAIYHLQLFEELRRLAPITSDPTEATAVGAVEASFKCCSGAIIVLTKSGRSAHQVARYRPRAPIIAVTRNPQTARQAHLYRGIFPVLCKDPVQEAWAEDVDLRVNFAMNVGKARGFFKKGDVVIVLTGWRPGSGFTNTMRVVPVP

[2] = molecular target: Pyruvate kinase PKLR (Homo sapiens) (UniProt P30613); assay: Activation of PKR assessed as ATP product formation by luminescent pyruvate kinase-luciferase coupled assay relative to control; design: concentration or dose not given beside the values; procedure, shortened: as §1
Sequence of Pyruvate kinase PKLR (Homo sapiens) (P30613 whole entry, looked up): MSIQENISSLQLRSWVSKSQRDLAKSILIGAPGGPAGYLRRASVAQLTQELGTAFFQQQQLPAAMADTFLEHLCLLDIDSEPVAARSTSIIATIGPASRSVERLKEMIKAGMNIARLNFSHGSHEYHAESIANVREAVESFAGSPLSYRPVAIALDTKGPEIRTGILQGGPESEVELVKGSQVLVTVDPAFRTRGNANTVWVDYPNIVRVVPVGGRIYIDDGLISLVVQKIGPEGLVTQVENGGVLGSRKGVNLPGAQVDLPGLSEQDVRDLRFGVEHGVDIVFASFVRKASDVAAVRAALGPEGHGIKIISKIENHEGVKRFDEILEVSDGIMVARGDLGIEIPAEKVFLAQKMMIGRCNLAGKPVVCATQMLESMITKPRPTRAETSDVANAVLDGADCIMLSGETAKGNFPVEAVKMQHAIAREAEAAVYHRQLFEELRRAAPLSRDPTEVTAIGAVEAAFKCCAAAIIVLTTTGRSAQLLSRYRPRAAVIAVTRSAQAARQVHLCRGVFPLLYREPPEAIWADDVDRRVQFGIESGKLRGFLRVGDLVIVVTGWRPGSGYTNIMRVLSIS

[3] = molecular target: Pyruvate kinase PKLR (Homo sapiens) (UniProt P30613); assay: Activation of PKL assessed as ATP product formation by luminescent pyruvate kinase-luciferase coupled assay relative to control; design: concentration or dose not given beside the values; procedure, shortened: as §1
Pyruvate kinase PKM [4] = molecular target: T1, Pyruvate kinase PKM; assay: Activation of PKM1 assessed as pyruvate formation by fluorescent pyruvate kinase-lactate dehydrogenase coupled assay
Target sequence in this assay (P14618 2-531 limits assumed): as the sequence (P14618 2-531 limits assumed) above

Pyruvate kinase PKM [5] = molecular target: T1, Pyruvate kinase PKM; assay: Activation of PKM2 assessed as ATP product formation at 57 uM by luminescent pyruvate kinase-luciferase coupled assay relative to fructose-1,6-bis-phosphate
Procedure, shortened: (§2)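 Recombinant human PKM2 (0.1 nM final) in 50 mM imidazole pH 7.2, 50 mM KCl, 7 mM MgCl2, 0.01% Tween 20, 0.05% BSA; 0.1 mM ADP, 0.5 mM PEP; 1 h at r.t., then Kinase-Glo luciferase read of ATP formed. Activation % = (c−n)/(n−i)×100 against DMSO and no-enzyme controls; 100% ≈ 2-fold over basal signal. Max response taken at 57 μM; three separate experiments.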
Target sequence in this assay (P14618 2-531 limits assumed): as above

[6] = molecular target: Pyruvate kinase PKLR (Homo sapiens) (UniProt P30613); assay: Activation of PKL assessed as pyruvate formation by fluorescent pyruvate kinase-lactate dehydrogenase coupled assay relative to control; design: concentration or dose not given beside the values
Pyruvate kinase PKM [7] = molecular target: T1, Pyruvate kinase PKM; assay: Activation of PKM2 assessed as ATP product formation by luminescent pyruvate kinase-luciferase coupled assay; procedure, shortened: as §2
Target sequence in this assay (P14618 whole entry): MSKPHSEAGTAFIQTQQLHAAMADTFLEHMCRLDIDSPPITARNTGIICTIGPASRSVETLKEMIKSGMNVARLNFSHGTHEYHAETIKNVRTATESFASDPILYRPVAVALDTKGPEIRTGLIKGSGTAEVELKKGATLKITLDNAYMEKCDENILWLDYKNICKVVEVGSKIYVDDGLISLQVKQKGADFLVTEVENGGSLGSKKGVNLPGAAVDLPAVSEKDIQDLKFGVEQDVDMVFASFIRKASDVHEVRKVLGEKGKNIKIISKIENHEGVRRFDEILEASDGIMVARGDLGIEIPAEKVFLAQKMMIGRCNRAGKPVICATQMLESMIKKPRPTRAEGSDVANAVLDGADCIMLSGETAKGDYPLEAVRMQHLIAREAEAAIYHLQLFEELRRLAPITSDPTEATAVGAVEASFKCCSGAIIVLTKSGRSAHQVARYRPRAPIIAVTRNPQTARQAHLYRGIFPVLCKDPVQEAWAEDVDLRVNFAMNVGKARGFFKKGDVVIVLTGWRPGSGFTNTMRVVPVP

[8] = molecular target: Pyruvate kinase PKLR (Homo sapiens) (UniProt P30613); assay: Activation of PKR assessed as pyruvate formation by fluorescent pyruvate kinase-lactate dehydrogenase coupled assay relative to control; design: concentration or dose not given beside the values
[9] = Kinetic solubility by quantitative nitrogen detection assay; assay type: physicochemical
Procedure, shortened: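 Kinetic solubility was determined by quantitative nitrogen detection in three separate experiments.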

Pyruvate kinase PKM [10] = molecular target: T1, Pyruvate kinase PKM; assay: Activation of PKM2 in presence of excess of phosphoenolpyruvate level
Target sequence in this assay (P14618 2-531 limits assumed): as the sequence (P14618 2-531 limits assumed) above

Pyruvate kinase PKM [11] = molecular target: T1, Pyruvate kinase PKM; assay: Activation of PKM2 assessed as effect on Km for ADP relative to untreated control
Procedure, shortened: (§3)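 Steady-state kinetics were measured by the PK–LDH coupled assay at about 22 °C with 10 nM PKM2, 200 mM KCl and 15 mM MgCl2. One substrate (PEP or ADP) was varied with the other held at 4.0 mM, with or without activator. Fluorescence was converted to pmol NADH by a standard curve; initial rates (pmol/min) were fit for KM.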
Target sequence in this assay (P14618 2-531 limits assumed): as above

Pyruvate kinase PKM [12] = molecular target: T1, Pyruvate kinase PKM; assay: Activation of PKM2 assessed as reduction of Km for phosphoenolpyruvate relative to untreated control; procedure, shortened: as §3
Target sequence in this assay (P14618 2-531 limits assumed): as above

Pyruvate kinase PKM [13] = molecular target: T1, Pyruvate kinase PKM; assay: Activation of PKM2 assessed as pyruvate formation by fluorescent pyruvate kinase-lactate dehydrogenase coupled assay relative to fructose-1,6-bis-phosphate
Procedure, shortened: (§4)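 Kinetic PK–LDH coupled read: 10 nM hPK-M2 with 1 μM LDH in 50 mM Tris-Cl pH 8.0, 200 mM KCl, 15 mM MgCl2, 0.1 mM PEP, 4.0 mM ADP, 0.2 mM NADH. NADH fluorescence decrease was read at 30 s intervals over 3–6 min.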

Pyruvate kinase PKM [14] = molecular target: T1, Pyruvate kinase PKM; assay: Activation of PKM2 assessed as pyruvate formation by fluorescent pyruvate kinase-lactate dehydrogenase coupled assay; procedure, shortened: as §4
Target sequence in this assay (P14618 whole entry): as the sequence (P14618 whole entry) above

| SMILES | Activity (Pyruvate kinase PKM [1]) | Activity [2] [%] | Activity [3] [%] | Activity (Pyruvate kinase PKM [4]) | Activity (Pyruvate kinase PKM [5]) | Activity [6] [%] | AC50 (Pyruvate kinase PKM [7]; read-out: AC50) [µM] | Activity [8] [%] | solubility kinetic [9] [µM] | AC50 (Pyruvate kinase PKM [7]) | Activity (Pyruvate kinase PKM [10]) | Activity (Pyruvate kinase PKM [11]) | fold change (FC) (Pyruvate kinase PKM [12]) | Activity (Pyruvate kinase PKM [13]) [%] | AC50 (Pyruvate kinase PKM [14]) [µM] |
| --- | --- | --- | --- | --- | --- | --- | --- | --- | --- | --- | --- | --- | --- | --- | --- |
| O=S(=O)(NCC1CN(S(=O)(=O)c2ccc3c(c2)OCCO3)C1)c1c(F)cccc1F | inactive | < 30 | < 30 | inactive | 93.3% | < 30 | 4.47 | < 30 |  |  |  |  |  |  |  |
| O=S(=O)(NC1CCN(S(=O)(=O)c2ccc3c(c2)OCCO3)CC1)c1c(F)cccc1F | inactive | < 30 | < 30 | inactive | 101% | < 30 | 3.69 | < 30 |  |  |  |  |  |  |  |
| COc1cc(F)c(S(=O)(=O)N2CCN(S(=O)(=O)c3cccc(N)c3)CC2)c(F)c1 | inactive | < 30 | < 30 | inactive | 90.5% | < 30 | 0.026 | < 30 | < 0.7 |  |  |  |  |  |  |
| O=S(=O)(NC1CCN(S(=O)(=O)c2c(F)cccc2F)C1)c1ccc2c(c1)OCCO2 (stereo not drawn) | inactive | < 30 | < 30 | inactive | 83.7% | < 30 | > 10 | < 30 |  |  |  |  |  |  |  |
| O=S(=O)(NCC1CN(S(=O)(=O)c2c(F)cccc2F)C1)c1ccc2c(c1)OCCO2 | inactive | < 30 | < 30 | inactive | 108% | < 30 | 3.05 | < 30 |  |  |  |  |  |  |  |
| O=S(=O)(N[C@H]1CC[C@@H](NS(=O)(=O)c2c(F)cccc2F)CC1)c1ccc2c(c1)OCCO2 | inactive | < 30 | < 30 | inactive | 60.7% | < 30 | > 35 | < 30 |  |  |  |  |  |  |  |
| O=S(=O)(c1ccc2c(c1)OCCO2)N1CCN(S(=O)(=O)c2c(F)cccc2F)CC1 | inactive | < 30 | < 30 | inactive | 94.4% | < 30 |  | < 30 | < 1.1 |  |  |  |  |  |  |
| O=C(c1ccc2c(c1)OCCO2)N1CCN(S(=O)(=O)c2c(F)cccc2F)CC1 | inactive | < 30 | < 30 | inactive | inactive | < 30 |  | < 30 |  | Not Active |  |  |  |  |  |
| O=S(=O)(c1ccc2c(c1)OCCO2)N1CCCN(S(=O)(=O)c2c(F)cccc2F)CC1 | inactive | < 30 | < 30 | inactive | 120% | < 30 |  | < 30 | 5.6 (≈ 2.66 µg/mL) |  |  |  |  |  |  |
| O=P(O)(O)OC[C@H]1O[C@@](O)(COP(=O)(O)O)[C@@H](O)[C@@H]1O |  |  |  |  |  |  |  |  |  |  | inactive |  |  |  |  |
| O=S(=O)(NC1CCN(S(=O)(=O)c2c(F)cccc2F)CC1)c1ccc2c(c1)OCCO2 | inactive | < 30 | < 30 | inactive |  | < 30 | 9 | < 30 |  |  |  |  |  |  |  |
| Nc1cccc(S(=O)(=O)N2CCN(S(=O)(=O)c3c(F)cccc3F)CC2)c1 | inactive | < 30 | < 30 | inactive | 84.4% | < 30 | 0.099 | < 30 | 5.7 (≈ 2.38 µg/mL) |  |  |  |  |  |  |
| O=S(=O)(NC1CCN(S(=O)(=O)c2ccc3c(c2)OCCO3)C1)c1c(F)cccc1F (stereo not drawn) | inactive | < 30 | < 30 | inactive | 82.4% | < 30 | > 15 | < 30 |  |  |  |  |  |  |  |
| O=S(=O)(NCCNS(=O)(=O)c1c(F)cccc1F)c1ccc2c(c1)OCCO2 | inactive | < 30 | < 30 | inactive | 60.3% | < 30 | > 15 | < 30 |  |  |  |  |  |  |  |
| O=C(c1c(F)cccc1F)N1CCN(S(=O)(=O)c2ccc3c(c2)OCCO3)CC1 | inactive | < 30 | < 30 | inactive | inactive | < 30 |  | < 30 |  | Not Active |  |  |  |  |  |
| COc1cc(F)c(S(=O)(=O)N2CCCN(S(=O)(=O)c3cccc(N)c3)CC2)c(F)c1 | inactive | < 30 | < 30 | inactive | 92.5% | < 30 | 0.223 | < 30 | 26.3 (≈ 12.1 µg/mL) |  |  |  |  |  |  |
| O=S(=O)(c1ccc2c(c1)OCCO2)N1CCN(S(=O)(=O)c2cccc[n+]2[O-])CC1 | inactive | < 30 | < 30 | inactive | 81.5% | < 30 | > 10 | < 30 |  |  |  |  |  |  |  |
| Nc1cccc(S(=O)(=O)N2CCN(S(=O)(=O)c3ccc4c(c3)OCCO4)CC2)c1 | inactive | < 30 | < 30 | inactive | 83.7% | < 30 | 0.043 | < 30 | 7.3 (≈ 3.21 µg/mL) |  |  |  |  |  |  |
| C[C@@H]1CN(S(=O)(=O)c2ccc3c(c2)OCCO3)CCN1S(=O)(=O)c1c(F)cccc1F | inactive | < 30 | < 30 | inactive | 108% | < 30 | 2.93 | < 30 |  |  |  |  |  |  |  |
| C[C@H]1CN(S(=O)(=O)c2ccc3c(c2)OCCO3)CCN1S(=O)(=O)c1c(F)cccc1F | inactive | < 30 | < 30 | inactive | 108% | < 30 | 9.18 | < 30 |  |  |  |  |  |  |  |
| C[C@@H]1CN(S(=O)(=O)c2c(F)cccc2F)CCN1S(=O)(=O)c1ccc2c(c1)OCCO2 | inactive | < 30 | < 30 | inactive | 98.8% | < 30 |  | < 30 |  |  |  |  |  |  |  |
| Nc1cccc(S(=O)(=O)N2CCCN(S(=O)(=O)c3ccc4c(c3)OCCO4)CC2)c1 | inactive | < 30 | < 30 | inactive | 81.7% | < 30 |  | < 30 | 51.2 (≈ 23.2 µg/mL) |  |  |  |  |  |  |
| COc1ccc(S(=O)(=O)N2CCN(S(=O)(=O)c3ccc4c(c3)OCCO4)CC2)cc1 | inactive | < 30 | < 30 | inactive | 92.2% | < 30 |  | < 30 |  |  | inactive | inactive | 10 | 150 | 0.75 |
